Molecules are shown by their SMILES. “Also recorded” adds a separate entry of the source.

The results in this text go back to paper PMC7744356 (European journal of medicinal chemistry, 2020).

Type in all cases: cell-based
The target of experiment [1] is T1, N1303K-CFTR (Homo sapiens, UniProt P13569, N1303K). Briefly: Co-potentiator activity in N1303K-CFTR expressing FRT cell model. Particulars: for VMAX / co-potentiator activity (in words): N1303K-CFTR expressing FRT cells; for VMAX: 20 = 100%; for fold more potent than 20: EC50 relative to 20. In outline:
(§1)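 FRT cells stably expressing N1303K-CFTR, grown on permeable supports and corrected with 3 μM VX-661 for 18–24 h. Short-circuit current was recorded at 37 °C in HCO3-buffered solutions with a chloride gradient and the basolateral membrane permeabilized with 250 μg/ml amphotericin B. Additions: 20 μM forskolin, 5 μM VX-770, rising test compound concentrations, then 10 μM CFTRinh-172. EC50 and maximal response come from concentration-dependence data (n=3, mean ± S.E.M.), with potency relative to a reference co-potentiator.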

In experiment [2] the target is T1, N1303K-CFTR. Briefly: Short-circuit current in FRT cells expressing N1303K-CFTR. Particulars: N1303K-CFTR EC50. The essentials: as §1
Experiment [3] deals with R347P-CFTR (Homo sapiens, UniProt P13569, R347P). Briefly: Short-circuit current in FRT cells expressing R347P-CFTR. Particulars: 20 μM 2i after 20 μM forskolin and 5 μM VX-770. In outline: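 Permeabilized FRT monolayers stably expressing R347P-CFTR were pre-corrected with 3 μM VX-661 for 18–24 h. Short-circuit current was measured at 37 °C in HCO3-buffered solutions under a chloride gradient, with the basolateral membrane opened using 250 μg/ml amphotericin B. Sequential additions: 20 μM forskolin, 5 μM VX-770, 20 μM test compound, then 10 μM CFTRinh-172.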

For experiment [4], the target named is T1, N1303K-CFTR. Briefly: Short-circuit current in gene-edited 16HBE14o- cells expressing N1303K-CFTR. The essentials:
(§2)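 Gene-edited 16HBE14o- human bronchial epithelial cells carrying endogenous N1303K or I1234del CFTR were grown on permeable supports. The I1234del cells were corrected with 18 μM VX-661 plus 3 μM VX-445 for 18–24 h. Short-circuit current was measured at 37 °C in Hepes-buffered solutions with a chloride gradient. Additions: 20 μM forskolin, 5 μM VX-770, 10 μM test compound, then 10 μM CFTRinh-172. The CFTRinh-172-inhibitable ΔIsc is compared with the VX-770-alone response (mean ± S.E.M., n=3, unpaired t-test).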

In experiment [5] the target is I1234del-CFTR (Homo sapiens, UniProt P13569, DEL1234-1239). Briefly: Short-circuit current in gene-edited 16HBE14o- cells expressing I1234del-CFTR. The settings on record: 10 μM 2i. The essentials: as §2

Turning to `COc1ccc2[nH]c3c(c2c1)CCNC31CCN(Cc2cc(Cl)ccc2[N+](=O)[O-])CC1` [1c, 1-(5-Chloro-2-nitrobenzyl)-6’-methoxy-2’,3’,4’,9’-tetrahydrospiro[piperidine-4,1’-pyrido[3,4-b]indole]], the VMAX result in experiment [1] is on record as “improved Vmax”.
`COc1ccc2[nH]c3c(c2c1)CCNC31CCN(Cc2ccc(F)cc2F)CC1` [2a, 1-(2,4-Difluorobenzyl)-6’-methoxy-2’,3’,4’,9’-tetrahydrospiro[piperidine-4,1’-pyrido[3,4-b]indole]]: the “co-potentiator activity (in words)” value in experiment [1] is “active”.
Take `COc1ccc2[nH]c3c(c2c1)CCNC31CCN(Cc2cc(F)cc(Cl)c2)CC1` [1e, 1-(3-Chloro-5-fluorobenzyl)-6’-methoxy-2’,3’,4’,9’-tetrahydrospiro[piperidine-4,1’-pyrido[3,4-b]indole]]: in experiment [1], the “co-potentiator activity (in words)” value is reported as “decreased activity”.
On to `COc1ccc2[nH]c3c(c2c1)CCNC31CCN(Cc2ccc(F)cc2F)C1` (stereo not drawn) [4b, 1’-(2,4-Difluorobenzyl)-6-methoxy-2,3,4,9-tetrahydrospiro[pyrido[3,4-b]indole-1,3’-pyrrolidine]], for which the “co-potentiator activity (in words)” value in experiment [1] was “inactive; also recorded: abolished activity”.
In the case of `Fc1ccc(CN2CCC3(CC2)NCCc2c3[nH]c3ccc(Cl)cc23)c(F)c1` [5c, 6’-Chloro-1-(2,4-difluorobenzyl)-2’,3’,4’,9’-tetrahydrospiro[piperidine-4,1’-pyrido[3,4-b]indole]], in experiment [1], the “fold more potent than 20” value is “approximately 4 fold” and the “co-potentiator activity (in words)” value is given as “tolerated”.
Consider `COc1ccc2[nH]c3c(c2c1)CCNC31CCN(CCCc2ccccc2)CC1` [3d, 6’-Methoxy-1-(3-phenylpropyl)-2’,3’,4’,9’-tetrahydrospiro[piperidine-4,1’-pyrido[3,4-b]indole]], for which the “co-potentiator activity (in words)” value in experiment [1] is “greatly reduced activity; also recorded: inactive”.
On to `COc1ccc2[nH]c3c(c2c1)CCNC31CCN(Cc2cc(F)c(F)cc2F)CC1` [2i, 6’-Methoxy-1-(2,4,5-trifluorobenzyl)-2’,3’,4’,9’-tetrahydrospiro[piperidine-4,1’-pyrido[3,4-b]indole]], for which the “co-potentiator activity (in words)” value in experiment [1] is “most potent”. Also, in experiment [2], the “fold improvement in potency over the original compound (20)” value is given as ~ 17 fold. Moreover, the “activation of R347P-CFTR (in words)” value in experiment [3] is on record as “not activated”. The “fold greater response than VX-770 alone” value in experiment [4] (10 μM 2i) is on record as “approximately 6 fold”; in experiment [5] it was roughly 2 fold. The “CFTRinh-172-inhibitable short-circuit current response” value in experiment [4] (10 μM 2i after 20 μM forskolin and 5 μM VX-770, mean ± S.E.M., n=3) came to 16.1 ± 0.4 μA/cm^2.
Take `COc1ccc2[nH]cc(CCNC3CCN(Cc4ccccc4)CC3)c2c1` [4d, 1-Benzyl-N-(2-(5-methoxy-1H-indol-3-yl)ethyl)piperidin-4-amine]: in experiment [1], the “co-potentiator activity (in words)” value is given as “abolished activity”.
For `COc1ccc2c(c1)c1c(n2C)C2(CCN(Cc3ccc(F)cc3F)CC2)NCC1` [5e, 1-(2,4-Difluorobenzyl)-6’-methoxy-9’-methyl-2’,3’,4’,9’-tetrahydrospiro[piperidine-4,1’-pyrido[3,4-b]indole]], in experiment [1], the “co-potentiator activity (in words)” value was “inactive; also recorded: inactivity”.
As for `COc1ccc2[nH]c3c(c2c1)CCNC31CCN(Cc2ccc(F)c(Cl)c2F)CC1` [1j, 1-(3-Chloro-2,4-difluorobenzyl)-6’-methoxy-2’,3’,4’,9’-tetrahydrospiro[piperidine-4,1’-pyrido[3,4-b]indole]], the VMAX result in experiment [1] was “improved Vmax”.
As for `COc1ccc2[nH]c3c(c2c1)CCNC31CCNCC1` [3a, 6’-Methoxy-2’,3’,4’,9’-tetrahydrospiro[piperidine-4,1’-pyrido[3,4-b]indole]], the “co-potentiator activity (in words)” value in experiment [1] was “inactive”.
Same read-out and setting: the value for `COc1ccc2[nH]c3c(c2c1)CCNC31CCCN(Cc2ccc(F)cc2F)CC1` (stereo not drawn) [4a, 1-(2,4-Difluorobenzyl)-6’-methoxy-2’,3’,4’,9’-tetrahydrospiro[azepane-4,1’-pyrido[3,4-b]indole]] was “inactive”.
As for `COc1ccc2[nH]c3c(c2c1)CCNC31CCN(CCc2ccccc2)CC1` [3c, 6’-Methoxy-1-phenethyl-2’,3’,4’,9’-tetrahydrospiro[piperidine-4,1’-pyrido[3,4-b]indole]], the “co-potentiator activity (in words)” value in experiment [1] was “greatly reduced activity; also recorded: inactive”.
As for `COc1ccc2[nH]c3c(c2c1)CCNC31CCN(Cc2ccco2)CC1` [3e, 1-(Furan-2-ylmethyl)-6’-methoxy-2’,3’,4’,9’-tetrahydrospiro[piperidine-4,1’-pyrido[3,4-b]indole]], the “co-potentiator activity (in words)” value in experiment [1] is “active, but less potent”.
As to `COc1ccc2[nH]c3c(c2c1)CCNC31CCN(Cc2ccccn2)CC1` [3f, 6’-Methoxy-1-(pyridin-2-ylmethyl)-2’,3’,4’,9’-tetrahydrospiro[piperidine-4,1’-pyrido[3,4-b]indole]], in experiment [1] (FRT, read-out: VMAX), the Emax stood at 107%. The “co-potentiator activity (in words)” value in experiment [1] is “active, but less potent”.
As for `COc1ccc2[nH]c3c(c2c1)CCNC31CCN(Cc2c(F)c(F)c(F)c(F)c2F)CC1` [2e, 6’-Methoxy-1-((perfluorophenyl)methyl)-2’,3’,4’,9’-tetrahydrospiro[piperidine-4,1’-pyrido[3,4-b]indole]], the “co-potentiator activity (in words)” value in experiment [1] is given as “active”.
As for `COc1ccc2c3c([nH]c2c1)C1(CCN(Cc2ccc(F)cc2F)CC1)NCC3` [5d, 1-(2,4-Difluorobenzyl)-7’-methoxy-2’,3’,4’,9’-tetrahydrospiro[piperidine-4,1’-pyrido[3,4-b]indole]], in experiment [1], the “fold more potent than 20” value was “approximately 4 fold” and the “co-potentiator activity (in words)” value is on record as “decreased activity”.
In the case of `COc1ccc2[nH]c3c(c2c1)CCNC31CCCN(Cc2ccc(F)cc2F)C1` (stereo not drawn) [4c, 1-(2,4-Difluorobenzyl)-6’-methoxy-2’,3’,4’,9’-tetrahydrospiro[piperidine-3,1’-pyrido[3,4-b]indole]], the “co-potentiator activity (in words)” value in experiment [1] is “inactive; also recorded: abolished activity”.
The same measure, in the same setting: the entry for `COc1ccc2[nH]c3c(c2c1)CCN[C@@]31CCN2Cc3ccccc3C[C@H]2C1` (racemic) [6b, (+/−)-(2R,11aS)-6’-methoxy-1,2’,3,3’,4,4’,6,9’,11,11a-decahydrospiro[pyrido[1,2-b]isoquinoline-2,1’-pyrido[3,4-b]indole]] is “inactive”.
Still for that read-out and setting: the value for `COc1ccc2[nH]c3c(c2c1)CCNC31CCN(Cc2cc(F)cc(F)c2)CC1` [2c, 1-(3,5-Difluorobenzyl)-6’-methoxy-2’,3’,4’,9’-tetrahydrospiro[piperidine-4,1’-pyrido[3,4-b]indole]] was “active”.
For `COc1ccc2[nH]c3c(c2c1)CCNC31CCN(Cc2ccc(Cl)cc2Cl)CC1` [1d, 1-(2,4-Dichlorobenzyl)-6’-methoxy-2’,3’,4’,9’-tetrahydrospiro[piperidine-4,1’-pyrido[3,4-b]indole]], the “co-potentiator activity (in words)” value in experiment [1] is “decreased activity”.
The same measure, in the same setting: the value for `COc1ccc2[nH]c3c(c2c1)CCNC31CCN(Cc2cccnc2)CC1` [3g, 6’-Methoxy-1-(pyridin-3-ylmethyl)-2’,3’,4’,9’-tetrahydrospiro[piperidine-4,1’-pyrido[3,4-b]indole]] was “active, but less potent”.
